SMILES strings stand for the structures. Activity calls are given as the source filed them.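 Rule for the calls: active = target-selective compounds that prevent over 30% of T7 phage killing of the bacteria in the dose series; inactive = the rest.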

From PubChem BioAssay AID504767 (Southern Research Specialized Biocontainment Screening …, 2011) come the findings set out here.

A short description of the assay: T7 phage susceptibility of EV36 E. coli – EV36 strain, set 4, selectivity assay for bacterial capsule biogenesis inhibitors, dose response (AID 504767). Particulars: series mostly up to 100 µM. The gist of the method: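 Assay system: Escherichia coli EV36, a K1:K-12 hybrid strain; Signal: optical density at 600 nm, before and after phage; Medium: LB broth, overnight culture diluted 1:100; Timing: 1.5 h compound exposure at 37 °C with shaking, then 3 h post-phage; Dosing: concentration series from 100 µM down to 0.39 µM, 1% DMSO.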

As to `O=C(Nc1nc2c(F)cc(F)cc2s1)c1ccncc1`, the compound was called inactive.
Regarding `O=C(Nc1nc2ccccc2s1)c1ccncc1`, the outcome was inactive.
Regarding `O=C(Nc1nc2ccc(F)cc2s1)c1ccccn1`, the compound was classed as inactive.
`O=C(Nc1nc2c(Cl)cc(Cl)cc2s1)c1ccccn1`: the result was inactive.
To `O=C(Nc1nc2c(F)cc(F)cc2s1)c1cccnc1` belongs “inactive”.
As for `O=C(Nc1nc2ccccc2s1)c1cccnc1`, the outcome was inactive.
For the compound `O=C(Nc1nc2c(F)cccc2s1)c1ccccn1`, the call was inactive.
As to `O=C(Nc1nc2c(F)cc(F)cc2s1)c1ccccc1`, the call was inactive.
To `Cc1cc(C)c2nc(NC(=O)c3ccccn3)sc2c1` belongs “inactive”.
